Experimental data published in ChEMBL document CHEMBL5357072, “Structural Modification of Noscapine via Photoredox/Nickel Dual Catalysis for the Discovery of S-Phase Arresting Agents” (ACS Med Chem Lett, 2024).

Experiments:
Format in all cases: functional
Settings in all cases: read-out: GI
HeLa = assay: Antiproliferative activity against human HeLa cells assessed as cell growth inhibition at 10 uM incubated for 48 hrs by CCK8 assay relative to control
Outline: (§1)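 Single-concentration screen of six cancer cell lines. Cells were exposed to 10 μM compound and growth was measured by CCK-8 assay. Results are reported as inhibition rate at 10 μM.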

NB-4 = assay: Antiproliferative activity against human NB4 cells assessed as cell growth inhibition at 10 uM incubated for 48 hrs by CCK8 assay relative to control; outline: as §1
MOLM-13 = assay: Antiproliferative activity against human MOLM-13 cells assessed as cell growth inhibition at 10 uM incubated for 48 hrs by CCK8 assay relative to control; outline: as §1
U-251 = assay: Antiproliferative activity against human U-251 cells assessed as cell growth inhibition at 10 uM incubated for 48 hrs by CCK8 assay relative to control; outline: as §1
JeKo-1 = assay: Antiproliferative activity against human JeKo-1 cells assessed as cell growth inhibition at 10 uM incubated for 48 hrs by CCK8 assay relative to control; outline: as §1
A549 = assay: Antiproliferative activity against human A549 cells assessed as cell growth inhibition at 10 uM incubated for 48 hrs by CCK8 assay relative to control; outline: as §1

SMILES	inhibition of growth at 10 µM (HeLa) [%]	inhibition of growth at 10 µM (NB-4) [%]	inhibition of growth at 10 µM (MOLM-13) [%]	inhibition of growth at 10 µM (U-251) [%]	inhibition of growth at 10 µM (JeKo-1) [%]	inhibition of growth at 10 µM (A549) [%]
CCOP(=O)(CCc1c2c(c(OC)c3c1OCO3)[C@H]([C@H]1OC(=O)c3c1ccc(OC)c3OC)N(C(=O)OC(C)(C)C)CC2)OCC	< 5	6.64	31.1	< 5	12.1	< 5
COc1ccc2c(c1OC)C(=O)O[C@@H]2[C@H]1c2c(c(CCCC(F)(F)F)c3c(c2OC)OCO3)CCN1C(=O)OC(C)(C)C	< 5	31.5	36	< 5	25.6	< 5
COc1ccc2c(c1OC)C(=O)O[C@@H]2[C@H]1c2c(c(CC3CCN3C(=O)OC(C)(C)C)c3c(c2OC)OCO3)CCN1C(=O)OC(C)(C)C (stereo partly specified)	< 5	13.8	43.2	< 5	12.9	< 5
COc1ccc2c(c1OC)C(=O)O[C@@H]2[C@H]1c2c(c(C34C[C@H]5C[C@H](C3)C[C@@H](C4)C5)c3c(c2OC)OCO3)CCN1C(=O)OC(C)(C)C	< 5	< 5	17.6	< 5	< 5	< 5
COc1ccc2c(c1OC)C(=O)O[C@@H]2[C@H]1c2c(c(CCNC(=O)OC(C)(C)C)c3c(c2OC)OCO3)CCN1C(=O)OC(C)(C)C	< 5	29.9	43.5	< 5	14	< 5
COc1ccc2c(c1OC)C(=O)O[C@@H]2[C@H]1c2c(c(C3CC4CCC3C4)c3c(c2OC)OCO3)CCN1C(=O)OC(C)(C)C (stereo partly specified)	< 5	15	48.6	< 5	< 5	< 5
COCCCc1c2c(c(OC)c3c1OCO3)[C@H]([C@H]1OC(=O)c3c1ccc(OC)c3OC)N(C(=O)OC(C)(C)C)CC2	< 5	27.2	30.4	< 5	23.3	< 5
COc1ccc2c(c1OC)C(=O)O[C@@H]2[C@H]1c2c(c(C3CCC3)c3c(c2OC)OCO3)CCN1C(=O)OC(C)(C)C	< 5	13.5	40.4	< 5	< 5	< 5
COc1ccc2c(c1OC)C(=O)O[C@@H]2[C@H]1c2c(c(CC3CN(C(=O)OC(C)(C)C)C3)c3c(c2OC)OCO3)CCN1C(=O)OC(C)(C)C	< 5	63.1	59	< 5	48	10.6
COc1ccc2c(c1OC)C(=O)O[C@@H]2[C@H]1c2c(c(CCCCCC#N)c3c(c2OC)OCO3)CCN1C(=O)OC(C)(C)C	16.1	14.1	46.3	19.1	19.9	< 5
COc1ccc2c(c1OC)C(=O)O[C@@H]2[C@H]1c2c(c(CC3(F)CN(C(=O)OC(C)(C)C)C3)c3c(c2OC)OCO3)CCN1C(=O)OC(C)(C)C	8.57	42.5	61.5	< 5	43.9	< 5
COc1ccc2c(c1OC)C(=O)O[C@@H]2[C@H]1c2c(c(CC[Si](C)(C)C)c3c(c2OC)OCO3)CCN1C(=O)OC(C)(C)C	< 5	21.9	46.9	< 5	< 5	< 5
COc1ccc2c(c1OC)C(=O)O[C@@H]2[C@H]1c2c(c(C3CCCC3)c3c(c2OC)OCO3)CCN1C(=O)OC(C)(C)C	< 5	11.6	40	< 5	5.81	< 5
COc1ccc2c(c1OC)C(=O)O[C@@H]2[C@H]1c2c(c(C3CCCCCC3)c3c(c2OC)OCO3)CCN1C(=O)OC(C)(C)C	< 5	< 5	39.4	20.5	10.3	< 5
COc1ccc2c(c1OC)C(=O)O[C@@H]2[C@H]1c2c(c(C3CCC(C)(C)CC3)c3c(c2OC)OCO3)CCN1C(=O)OC(C)(C)C	< 5	29.6	47.6	< 5	7.49	< 5
COc1ccc2c(c1OC)C(=O)O[C@@H]2[C@H]1c2c(c(CC3CC3)c3c(c2OC)OCO3)CCN1C(=O)OC(C)(C)C	< 5	8.2	43.6	< 5	< 5	< 5
COc1ccc2c(c1OC)C(=O)O[C@@H]2[C@H]1c2c(c(C3CCCCC3)c3c(c2OC)OCO3)CCN1C(=O)OC(C)(C)C	< 5	6.53	46.1	< 5	< 5	< 5
COc1ccc2c(c1OC)C(=O)O[C@@H]2[C@H]1c2c(c(CCCNC(=O)OC(C)(C)C)c3c(c2OC)OCO3)CCN1C(=O)OC(C)(C)C	< 5	28.9	48.2	< 5	10.6	< 5
COc1ccc2c(c1OC)C(=O)O[C@@H]2[C@H]1c2c(c(C3CC3)c3c(c2OC)OCO3)CCN1C(=O)OC(C)(C)C	< 5	7.63	19.5	< 5	6.87	< 5
COc1ccc2c(c1OC)C(=O)O[C@@H]2[C@H]1c2c(c(CC3CCCCC3)c3c(c2OC)OCO3)CCN1C(=O)OC(C)(C)C	< 5	< 5	29.3	< 5	< 5	< 5
COc1ccc2c(c1OC)C(=O)O[C@@H]2[C@H]1c2c(c(CC3CCCC3)c3c(c2OC)OCO3)CCN1C(=O)OC(C)(C)C	< 5	20.8	51.3	12	6.68	< 5
